According to ChEMBL document CHEMBL5724801, “EUbOPEN Chemogenomics Library - Multiplex” (2024):
Where “and” joins values, the source holds several entries; their conditions need not be identical. Identical values can stand only once.

Tested on: U2OS
Assay: Multiplex assay against U2OS
Format: toxicity, cell-based
Details: human
How it was run: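 Four dyes were applied at seeding to live cells: Hoechst33342, BioTracker Green Microtubule Cytoskeleton Dye, MitoTracker Red and Annexin V Alexa Fluor 680. Imaging after compound addition used a CQ1 microscope at 37°C and 5% CO2. CellPathfinder machine-learning gating then sorted cells into Hoechst high-intensity objects or normal cells, normal cells into healthy, pyknosed or fragmented nuclei, and pyknosed cells into mitotic or apoptotic, with tubulin, mitochondrial-mass and membrane-permeability phenotypes given as per cents of healthy-nucleus cells.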

[1] = 12 h, 1 µM, compound concentration 1 uM
[2] = 12 h, 10 µM, compound concentration 10 uM
[3] = 24 h, 1 µM, compound concentration 1 uM
[4] = 24 h, 10 µM, compound concentration 10 uM
[5] = 48 h, 1 µM, compound concentration 1 uM
[6] = 48 h, 10 µM, compound concentration 10 uM

With CN1CC[C@@]23CCCC[C@@H]2[C@@H]1Cc1ccc(O)cc13.O=C(O)C(O)C(O)C(=O)O the “Population Apoptotic (%)” value [1] was 38.64% and 62.96%, the “Population Fragmented Nuclei (%)” value [1] was 1.53% and 2.17% and the “Population Healthy Nuclei (%)” value [1] was 88.86% and 78.26%. The “Population Hoechst High Intensity Objects (%)” value [1] was 1.51% and 0%, the “Population Membrane Permeable-Phenotype (%)” value [1] was 1.23% and 1.85% and the “Population Mitochondria Different-Phenotype (%)” value [1] was 0% and 11.11%. For the same compound, the “Population Mitotic Cells (%)” value [1] was 61.36% and 37.04%, the “Population Normal (%)” value [1] was 98.49% and 100% and the “Population Pyknosed Nuclei (%)” value [1] was 9.61% and 19.57%. For the same compound, the “Population Tubulin-Different-Phenotype (%)” value [1] was 0%, the “Population Apoptotic (%)” value [2] was 33.33% and 60% and the “Population Healthy Nuclei (%)” value [2] was 88.89% and 58.2%. For the same compound, the “Population Hoechst High Intensity Objects (%)” value [2] was 0%, the “Population Membrane Permeable-Phenotype (%)” value [2] was 1.19% and 4.7% and the “Population Mitochondria Different-Phenotype (%)” value [2] was 0.89% and 6.71%. The “Population Mitotic Cells (%)” value [2] was 66.67% and 40%, the “Population Normal (%)” value [2] was 100% and the “Population Pyknosed Nuclei (%)” value [2] was 9.52% and 5.86%. The “Population Tubulin-Different-Phenotype (%)” value [2] was 1.49% and 0.67%, the “Total Cell Count” value [2] was 378 and 256 and the “Population Apoptotic (%)” value [3] was 53.33% and 66.67%. For the same compound, the “Population Fragmented Nuclei (%)” value [3] was 1.7% and 1.75%, the “Population Healthy Nuclei (%)” value [3] was 91.36% and 85.96% and the “Population Hoechst High Intensity Objects (%)” value [3] was 1.22% and 0%. For the same compound, the “Population Membrane Permeable-Phenotype (%)” value [3] was 0.68% and 2.72%, the “Population Mitotic Cells (%)” value [3] was 46.67% and 33.33% and the “Population Normal (%)” value [3] was 98.78% and 100%. For the same compound, the “Population Pyknosed Nuclei (%)” value [3] was 6.94% and 12.28%, the “Population Tubulin-Different-Phenotype (%)” value [3] was 0.51% and 0.68% and the “Population Apoptotic (%)” value [4] was 32.2% and 38.89%. The “Population Healthy Nuclei (%)” value [4] was 87.76% and 63.54%, the “Population Hoechst High Intensity Objects (%)” value [4] was 0% and the “Population Membrane Permeable-Phenotype (%)” value [4] was 1.07% and 3.28%. For the same compound, the “Population Mitochondria Different-Phenotype (%)” value [4] was 0.43% and 3.83%, the “Population Mitotic Cells (%)” value [4] was 67.8% and 61.11% and the “Population Normal (%)” value [4] was 100%. For the same compound, the “Population Pyknosed Nuclei (%)” value [4] was 11.11% and 6.25%, the “Population Tubulin-Different-Phenotype (%)” value [4] was 1.07% and 1.09% and the “Total Cell Count” value [4] was 531 and 288. For the same compound, the “Population Apoptotic (%)” value [5] was 45.92% and 51.61%, the “Population Fragmented Nuclei (%)” value [5] was 4.22% and 1.42% and the “Population Healthy Nuclei (%)” value [5] was 87.82% and 87.54%. For the same compound, the “Population Hoechst High Intensity Objects (%)” value [5] was 0.88% and 0%, the “Population Membrane Permeable-Phenotype (%)” value [5] was 0.55% and 2.44% and the “Population Mitochondria Different-Phenotype (%)” value [5] was 0.09% and 6.91%. For the same compound, the “Population Mitotic Cells (%)” value [5] was 54.08% and 48.39%, the “Population Normal (%)” value [5] was 99.12% and 100% and the “Population Pyknosed Nuclei (%)” value [5] was 7.95% and 11.03%. For the same compound, the “Population Tubulin-Different-Phenotype (%)” value [5] was 0.37% and 1.22%, the “Population Apoptotic (%)” value [6] was 45.36% and 57.14% and the “Population Healthy Nuclei (%)” value [6] was 87.24% and 75.39%. The “Population Hoechst High Intensity Objects (%)” value [6] was 0.1% and 0%, the “Population Membrane Permeable-Phenotype (%)” value [6] was 0.68% and 1.72% and the “Population Mitochondria Different-Phenotype (%)” value [6] was 0.34% and 3.09%. The “Population Mitotic Cells (%)” value [6] was 54.64% and 42.86%, the “Population Normal (%)” value [6] was 99.9% and 100% and the “Population Pyknosed Nuclei (%)” value [6] was 9.59% and 7.25%. For the same compound, the “Population Tubulin-Different-Phenotype (%)” value [6] was 0.45% and 0.34% and the “Total Cell Count” value [6] was 1012 and 386.

With NC1=NC(=O)/C(=C2\CCNC(=O)c3[nH]c4ccccc4c32)N1 the “Population Apoptotic (%)” value [1] was 44.68% and 29.17%, the “Population Fragmented Nuclei (%)” value [1] was 0.45% and 1.59% and the “Population Healthy Nuclei (%)” value [1] was 89.06% and 85.71%. For the same compound, the “Population Hoechst High Intensity Objects (%)” value [1] was 0%, the “Population Membrane Permeable-Phenotype (%)” value [1] was 1.75% and 0.62% and the “Population Mitochondria Different-Phenotype (%)” value [1] was 0% and 9.26%. For the same compound, the “Population Mitotic Cells (%)” value [1] was 55.32% and 70.83%, the “Population Normal (%)” value [1] was 100% and the “Population Pyknosed Nuclei (%)” value [1] was 10.49% and 12.7%. The “Population Tubulin-Different-Phenotype (%)” value [1] was 1.25% and 0%, the “Total Cell Count” value [1] was 448 and 189 and the “Population Apoptotic (%)” value [2] was 37.14% and 30.43%. For the same compound, the “Population Fragmented Nuclei (%)” value [2] was 3.07% and 2.13%, the “Population Healthy Nuclei (%)” value [2] was 84.98% and 85.64% and the “Population Hoechst High Intensity Objects (%)” value [2] was 0%. The “Population Membrane Permeable-Phenotype (%)” value [2] was 1.2% and 1.86%, the “Population Mitochondria Different-Phenotype (%)” value [2] was 0% and 5.59% and the “Population Mitotic Cells (%)” value [2] was 62.86% and 69.57%. The “Population Normal (%)” value [2] was 100%, the “Population Pyknosed Nuclei (%)” value [2] was 11.95% and 12.23% and the “Population Tubulin-Different-Phenotype (%)” value [2] was 2.01% and 0%. For the same compound, the “Total Cell Count” value [2] was 293 and 188, the “Population Apoptotic (%)” value [3] was 52.94% and 37.04% and the “Population Fragmented Nuclei (%)” value [3] was 2.55% and 1.59%. For the same compound, the “Population Healthy Nuclei (%)” value [3] was 89.31% and 87.7%, the “Population Hoechst High Intensity Objects (%)” value [3] was 0% and the “Population Membrane Permeable-Phenotype (%)” value [3] was 0.54% and 0.9%. The “Population Mitochondria Different-Phenotype (%)” value [3] was 0.36% and 4.07%, the “Population Mitotic Cells (%)” value [3] was 47.06% and 62.96% and the “Population Normal (%)” value [3] was 100%. For the same compound, the “Population Pyknosed Nuclei (%)” value [3] was 8.13% and 10.71%, the “Population Tubulin-Different-Phenotype (%)” value [3] was 0.54% and 0% and the “Total Cell Count” value [3] was 627 and 252. The “Population Apoptotic (%)” value [4] was 43.59% and 37.5%, the “Population Fragmented Nuclei (%)” value [4] was 2.31% and 2.43% and the “Population Healthy Nuclei (%)” value [4] was 87.69% and 84.62%. For the same compound, the “Population Hoechst High Intensity Objects (%)” value [4] was 0%, the “Population Membrane Permeable-Phenotype (%)” value [4] was 0.88% and 1.91% and the “Population Mitochondria Different-Phenotype (%)” value [4] was 0.29% and 5.26%. For the same compound, the “Population Mitotic Cells (%)” value [4] was 56.41% and 62.5%, the “Population Normal (%)” value [4] was 100% and the “Population Pyknosed Nuclei (%)” value [4] was 10% and 12.96%. The “Population Tubulin-Different-Phenotype (%)” value [4] was 0.58% and 0%, the “Total Cell Count” value [4] was 390 and 247 and the “Population Apoptotic (%)” value [5] was 41.94% and 47.37%. For the same compound, the “Population Fragmented Nuclei (%)” value [5] was 4.36% and 0.45%, the “Population Healthy Nuclei (%)” value [5] was 87.84% and 91.01% and the “Population Hoechst High Intensity Objects (%)” value [5] was 0%. The “Population Membrane Permeable-Phenotype (%)” value [5] was 0.76% and 1.73%, the “Population Mitochondria Different-Phenotype (%)” value [5] was 0.1% and 2.22% and the “Population Mitotic Cells (%)” value [5] was 58.06% and 52.63%. The “Population Normal (%)” value [5] was 100%, the “Population Pyknosed Nuclei (%)” value [5] was 7.8% and 8.54% and the “Population Tubulin-Different-Phenotype (%)” value [5] was 0.86% and 0.99%. The “Total Cell Count” value [5] was 1192 and 445, the “Population Apoptotic (%)” value [6] was 40.28% and 50% and the “Population Fragmented Nuclei (%)” value [6] was 3.29% and 1.05%. The “Population Healthy Nuclei (%)” value [6] was 87.22% and 88.98%, the “Population Hoechst High Intensity Objects (%)” value [6] was 0% and the “Population Membrane Permeable-Phenotype (%)” value [6] was 0.6% and 0.29%. For the same compound, the “Population Mitochondria Different-Phenotype (%)” value [6] was 0% and 4.72%, the “Population Mitotic Cells (%)” value [6] was 59.72% and 50% and the “Population Normal (%)” value [6] was 100%. For the same compound, the “Population Pyknosed Nuclei (%)” value [6] was 9.49% and 9.97%, the “Population Tubulin-Different-Phenotype (%)” value [6] was 0.15% and 0.29% and the “Total Cell Count” value [6] was 759 and 381.
